The source of these data is ChEMBL document CHEMBL5131571, “Design, Synthesis, and Evaluation of Lung-Retentive Prodrugs for Extending the Lung Tissue Retention of Inhaled Drugs” (J Med Chem, 2022).

Structures are written as SMILES.

Data set [1] in a line: Drug metabolism in rat lung homogenate assessed as 1-(((S)-2-Amino-3,3-dimethylbutanoyl)oxy)ethyl-4-(2-hydroxy-2,2-diphenylacetoxy)piperidine-1-carboxylate Hydrochloride intermediate formation at 1500 ng/ml by MS/MS analysis. Format: ADME, tissue-based. Conditions: tissue homogenate. An outline of the steps: (§1)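 Wistar Han rat lung homogenized, then diluted 1 in 4 by mass with water (pH 6.8). Incubated at nominal 1500 ng/mL, 37 °C. Breakdown followed over 1500 min by MS/MS against authenticated samples of prodrug, intermediate and parent.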

The nature of data set [2]: Drug metabolism in rat lung homogenate assessed as piperidin-4-yl-2-hydroxy-2,2-diphenylacetate formation at 1500 ng/ml by MS/MS analysis. Format: ADME, tissue-based. As to conditions: tissue homogenate. An outline of the steps:
as §1

The nature of data set [3]: Stability of compound in PBS at pH 7.4 assessed as half life by LC-MS analysis. Format: physicochemical. The gist of the method:
(§2)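 1000 ng/mL final (from 200 μg/mL D6-DMSO stock) in prewarmed matrix at 37 °C with continuous shaking, triplicate. Matrices: pH 6.5 or 7.4 phosphate buffer, 1 in 4 water-diluted Wistar Han lung homogenate (pH 6.8), or fresh rat blood. Timed aliquots quenched in MeCN with labetalol/reserpine internal standards. Half-life by MS, mean ± SD.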

Data set [4] in a line: Stability in Crl Wistar Han rat blood at pH 7.2 assessed as half life by mass spectroscopic analysis. Format: ADME, tissue-based. The gist of the method:
as §2

The nature of data set [5]: Stability in Crl Wistar Han rat lung homogenate at pH 6.8 assessed as half life by mass spectroscopic analysis. The format is ADME, tissue-based. An outline of the steps: as §2
Data set [6] is described as follows: Stability of compound in PBS at pH 6.5 assessed as half life by LC-MS analysis. The format is physicochemical. The gist of the method:
as §2

The nature of data set [7]: Drug metabolism in rat lung homogenate assessed as 1-(((R)-2-amino-3,3-dimethylbutanoyl)oxy)ethyl 4-(2-hydroxy-2,2-diphenylacetoxy)piperidine-1-carboxylate intermediate formation at 1500 ng/ml by MS/MS analysis. The format is ADME, tissue-based. As to conditions: tissue homogenate. The gist of the method:
as §1

Data set [8] can be described thus: Plasma concentration in Crl Sprague-Dawley rat at 0.2 mg/kg, IT measured at 3 to 24 hrs by LC-MS/MS analysis. Format: ADME, organism-based. Conditions: in vivo, other, time 3-24 hrs. The gist of the method: (§3)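 Male Sprague Dawley rats, n = 3 per time point, given a single intratracheal dose of 0.2 mg/kg at 1 mL/kg in 5% ethanol in pH 6.5 PBS. Serial blood into EDTA, centrifuged for plasma. At 24 h, lungs taken after CO2 euthanasia, rinsed, blotted, weighed, snap-frozen and homogenized. Methanol/acetonitrile protein precipitation with imipramine internal standard. Quantified by LC–MS/MS.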

Data set [9] can be described thus: Plasma concentration in Crl Sprague-Dawley rat at 0.2 mg/kg, IT measured at 0.5 hrs by LC-MS/MS analysis. Format: ADME, organism-based. An outline of the steps: as §3
Data set [10] is described as follows: Drug concentration in lung of Crl Sprague-Dawley rat at 0.2 mg/kg, IT measured at 24 hrs by LC-MS/MS analysis. The format is ADME, organism-based. As to conditions: read-out: Ct. The gist of the method: as §3
A short description of data set [11]: Plasma concentration in Crl Sprague-Dawley rat at 0.2 mg/kg, IT measured at 1 hr by LC-MS/MS analysis. The format is ADME, organism-based. An outline of the steps:
as §3

The nature of data set [12]: Plasma concentration in Crl Sprague-Dawley rat at 0.2 mg/kg, IT measured at 0.25 hrs by LC-MS/MS analysis. Format: ADME, organism-based. The gist of the method: as §3
Data set [13] can be described thus: Protein binding to Crl Wistar Han rat lung homogenate assessed as free fraction by mass spectroscopic analysis. Format: ADME, tissue-based. The gist of the method:
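Rapid equilibrium dialysis of spiked 1 in 4 Wistar Han rat lung homogenate (1000 ng/mL) against pH 6.5 PBS, 4 h, 37 °C, orbital shaking. Recovery and time-0/240 matrix controls included. Samples matrix-matched 1:1, MeCN precipitation with labetalol/reserpine internal standards, MS quantification. Triplicate, mean ± SD.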

The nature of data set [14]: Plasma concentration in Crl Sprague-Dawley rat at 0.2 mg/kg, IT measured at 2 hrs by LC-MS/MS analysis. The format is ADME, organism-based. An outline of the steps: as §3

As to `CC(OC(=O)[C@@H](NC(=O)[C@@H](N)CCCCN)C(C)(C)C)OC(=O)N1CCC(OC(=O)C(O)(c2ccccc2)c2ccccc2)CC1.Cl.Cl` (stereo not given in full), the Drug metabolism entry in [1] and in data set [2] was “Metabolite_Detected” throughout.
Regarding `CC(OC(=O)C[C@@H](N)CCCCN)OC(=O)N1CCC(OC(=O)C(O)(c2ccccc2)c2ccccc2)CC1.Cl.Cl` (stereo not given in full), the half-life in data set [3] is 5.9 h; in data set [4] it was 0.3 h; in data set [5] it was 3.1 h; in data set [6] it was 29.1 h.
Regarding `CC(OC(=O)[C@H](NC(=O)[C@@H](N)CCCCN)C(C)(C)C)OC(=O)N1CCC(OC(=O)C(O)(c2ccccc2)c2ccccc2)CC1.Cl.Cl` (stereo not given in full), the Drug metabolism entry is on record as “Metabolite_Notdetected” in [7] and “Metabolite_Detected” in [2]. Besides, in data set [8], the Cp is 1 ng/mL. In data set [9], this compound showed a concentration at 0.5 h of 1.63 ng/mL. In addition, the concentration at 24 h in data set [10] came to 20000 ng/mL. Also, the concentration at 1 h in data set [11] came out at 2.1 ng/mL. The same compound gave a concentration at 0.25 h in data set [12] of 2.03 ng/mL. Further, the fraction unbound in data set [13] was found to be 0.005. Besides, in data set [14], the concentration at 2 h was 1.25 ng/mL.
